Measured values pooled from the literature.
Lines come from different studies, so protocols differ.
EGFR L858R: Epidermal growth factor receptor (EGFR, Homo sapiens, UniProt P00533, L858R)
EGFR G719S: Epidermal growth factor receptor (EGFR, Homo sapiens, UniProt P00533, G719S)
EGFR L861Q: Epidermal growth factor receptor (EGFR, Homo sapiens, UniProt P00533, L861Q)
EGFR del746-750: Epidermal growth factor receptor (EGFR, Homo sapiens, UniProt P00533, del746-750)
EGFR T790M: Epidermal growth factor receptor (EGFR, Homo sapiens, UniProt P00533, T790M)
EGFR G719C: Epidermal growth factor receptor (EGFR, Homo sapiens, UniProt P00533, G719C)
EGFR L858R/T790M: Epidermal growth factor receptor (EGFR, Homo sapiens, UniProt P00533, L858R/T790M)

O=C(Nc1c[nH]nc1C(=O)NC1CCNCC1)c1cc(F)cc(F)c1  remaining binding (EGFR L858R; binding, competition with immobilised ligand; 1 µM): 90%
CN(c1nccc(-c2cnn3ncccc23)n1)C1CC1  remaining binding (EGFR G719S; binding; 1 µM): 100%
Cn1nc(C(=O)NCc2ccc(C(=O)O)cc2)cc1-c1ccc2[nH]ccc2c1  remaining binding (EGFR L861Q; cell-free assay, competition with immobilised ligand; 0.1 µM): 69%
O=C(c1ccc(Nc2ncc(Cl)c(-c3ccc(Cl)s3)n2)cc1)N1CCC(N2CCCC2)CC1  remaining binding (EGFR del746-750; binding, competition with immobilised ligand; 1 µM): 90%
C[C@H](c1ccnc(Nc2nc3ccc(-c4cc(N(C)C)ncn4)cc3[nH]2)c1)N1CCN(C(=O)CC(F)(F)F)CC1  remaining binding (Epidermal growth factor receptor (EGFR, Homo sapiens, UniProt P00533, A750P/del747-749); cell-free assay, competition with immobilised ligand; 0.1 µM): 89%
COc1cnc(Nc2cccc(S(N)(=O)=O)c2)nc1N1CCN(c2ccccc2)CC1  remaining binding (EGFR del746-750; binding, competition with immobilised ligand; 1 µM): 90%
Cc1cnc(Nc2ccc(C(=O)N3CCC(N4CCCC4)CC3)cc2)nc1-c1cc2ccccc2s1  remaining binding (EGFR G719S; binding, competition with immobilised ligand; 1 µM): 97%
C[C@@H]1CN(c2cc(-c3nn(C)c4ccc(OC5(C)CC5)cc34)ncn2)C[C@H](C)O1  remaining binding (EGFR L858R; cell-free assay, competition with immobilised ligand; 1 µM): 95%
O=C(c1ccc(Nc2ncc(Cl)c(-c3cc4ccccc4s3)n2)cc1)N1CCC(N2CCCC2)CC1  remaining binding (EGFR L858R; binding, competition with immobilised ligand; 1 µM): 81%
CN(C)c1nccc(-c2cnc3ncccn23)n1  remaining binding (EGFR G719S; binding; 1 µM): 84%
CCS(=O)(=O)c1cc2cc(C[C@](O)(CC(C)(C)c3ccc(F)cc3C(N)=O)C(F)(F)F)[nH]c2cn1  remaining binding (EGFR T790M; cell-free assay, competition with immobilised ligand; 1 µM): 78%
CNC(=O)[C@@H]1CC[C@@H](n2c(-c3ccc4cnccc4c3)nc3ccc(C(=O)NCc4cccc(C(N)=O)c4)cc32)C1  remaining binding (EGFR T790M; binding, competition with immobilised ligand; 1 µM): 72%
O=C(Nc1cccnn1)N1CC(C/C=C/c2cncc(Oc3ccc(C(F)(F)F)cn3)n2)C1  remaining binding (EGFR G719C; cell-free assay, competition with immobilised ligand; 1 µM): 100%
F[C@@H]1CCN(c2nccc(-c3cnn4ncccc34)n2)C1  remaining binding (Epidermal growth factor receptor (EGFR, Homo sapiens, UniProt P00533, del752-759); binding; 1 µM): 100%
O=C(NCCCN1CCOCC1)c1ccc(Nc2nccc(-c3cc4ccccc4s3)n2)cc1  remaining binding (EGFR L858R/T790M; binding, competition with immobilised ligand; 1 µM): 75%
CCC(=O)N[C@@H]1CC[C@H](C(=O)N(C)c2ccc(-c3nc4ccccc4o3)cc2)C1  remaining binding (EGFR G719S; cell-free assay, competition with immobilised ligand; 1 µM): 96%
CC1CCCN1c1nccc(-c2cnn3ncccc23)n1 (stereo not drawn)  remaining binding (EGFR G719C; binding; 1 µM): 100%
O=C(NCCCN1CCOCC1)c1ccc(Nc2ncc(Cl)c(-c3ccc(Cl)s3)n2)cc1  remaining binding (EGFR L858R/T790M; binding, competition with immobilised ligand; 1 µM): 55%
CN(C)c1ncc(F)c(-c2cnn3ncccc23)n1  remaining binding (EGFR del746-750; binding; 1 µM): 100%
c1cncc(-c2cccc(Nc3nccc(NC4CCCCC4)n3)c2)c1  remaining binding (EGFR L858R/T790M; binding, competition with immobilised ligand; 10 µM): 29%
C[C@H]1CCN(c2nccc(-c3cnn4ncccc34)n2)C1  remaining binding (EGFR G719C; binding; 1 µM): 85%
CCN1CCN(Cc2ccc(C(=O)Nc3ccc(C)c(Oc4ccc5c(c4)CC(=O)N5)c3)cc2C(F)(F)F)CC1  remaining binding (EGFR del746-750; binding, competition with immobilised ligand; 1 µM): 99%
CN(C(=O)c1ccccc1)c1cc(N(C)c2ccc3c(c2)CCc2ccc(C(=O)NCCN4CCOCC4)cc2C3=O)ccc1F  remaining binding (EGFR L861Q; cell-free assay, competition with immobilised ligand; 1 µM): 100%
c1cnn2ncc(-c3ccnc(N4CCC45COC5)n3)c2c1  remaining binding (EGFR L858R; binding; 1 µM): 84%
